{"source": "ChEMBL document CHEMBL1152796", "about": "“Azole antimicrobial pharmacophore-based tetrazoles: synthesis and biological evaluation as potential antimicrobial and anticonvulsant agents” (Bioorg Med Chem, 2009)", "note": "Calls of active or inactive are those of the source. No cut-off for these calls is given here."}
{"test_system": "Staphylococcus aureus", "experiment": "Antibacterial activity against Staphylococcus aureus ATCC 6538 after 24 to 48 hrs by twofold serial dilution method", "format": "functional", "details": "not given", "procedure,_shortened": "(§1)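 Broth microdilution in Müller–Hinton broth. DMSO stocks at 800 were diluted twofold from 400 down to 6.25. Wells received 10^6 CFU/mL bacterial suspension and were incubated at 36 °C for 24–48 h, with controls. MIC was read per well. Duplicate assays; run only for compounds giving inhibition zones ≥14 mm.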", "units": {"MIC": "µg/mL"}}
{"smiles": "O=C(COC(Cn1nnnc1Cc1ccccc1)c1ccc(Cl)cc1)NNC(=S)Nc1ccc(Cl)cc1", "note": "(stereo not drawn)", "MIC": 100}
{"smiles": "Sc1nnc(COC(Cn2nnc(-c3ccccc3)n2)c2ccc(Cl)cc2)o1", "note": "(stereo not drawn)", "MIC": 6.25}
{"test_system": "Bacillus subtilis", "experiment": "Antibacterial activity against Bacillus subtilis NRRL B-14819 after 24 to 48 hrs by twofold serial dilution method", "format": "functional", "details": "not given", "procedure,_shortened": "as §1", "units": {"MIC": "µg/mL"}}
{"smiles": "O=C(COC(Cn1nnnc1Cc1ccccc1)c1ccc(Cl)cc1)NNC(=S)Nc1ccc(Cl)cc1", "note": "(stereo not drawn)", "MIC": "≥ 200"}
{"smiles": "Sc1nnc(COC(Cn2nnc(-c3ccccc3)n2)c2ccc(Cl)cc2)o1", "note": "(stereo not drawn)", "MIC": 25}
{"test_system": "Micrococcus luteus", "experiment": "Antibacterial activity against Micrococcus luteus ATCC 21881 after 24 to 48 hrs by twofold serial dilution method", "format": "functional", "details": "not given", "procedure,_shortened": "as §1", "units": {"MIC": "µg/mL"}}
{"smiles": "O=C(COC(Cn1nnnc1Cc1ccccc1)c1ccc(Cl)cc1)NNC(=S)Nc1ccc(Cl)cc1", "note": "(stereo not drawn)", "MIC": "≥ 200"}
{"smiles": "Sc1nnc(COC(Cn2nnc(-c3ccccc3)n2)c2ccc(Cl)cc2)o1", "note": "(stereo not drawn)", "MIC": 50}
{"test_system": "Escherichia coli", "experiment": "Antibacterial activity against Escherichia coli ATCC 25922 after 24 to 48 hrs by twofold serial dilution method", "format": "functional", "details": "not given", "procedure,_shortened": "as §1", "units": {"MIC": "µg/mL"}}
{"smiles": "O=C(COC(Cn1nnnc1Cc1ccccc1)c1ccc(Cl)cc1)NNC(=S)Nc1ccc(Cl)cc1", "note": "(stereo not drawn)", "MIC": "≥ 200"}
{"smiles": "Sc1nnc(COC(Cn2nnc(-c3ccccc3)n2)c2ccc(Cl)cc2)o1", "note": "(stereo not drawn)", "MIC": 25}
{"test_system": "Pseudomonas aeruginosa", "experiment": "Antibacterial activity against Pseudomonas aeruginosa ATCC 27853 after 24 to 48 hrs by twofold serial dilution method", "format": "functional", "details": "not given", "procedure,_shortened": "as §1", "units": {"MIC": "µg/mL"}}
{"smiles": "O=C(COC(Cn1nnnc1Cc1ccccc1)c1ccc(Cl)cc1)NNC(=S)Nc1ccc(Cl)cc1", "note": "(stereo not drawn)", "MIC": "≥ 200"}
{"smiles": "Sc1nnc(COC(Cn2nnc(-c3ccccc3)n2)c2ccc(Cl)cc2)o1", "note": "(stereo not drawn)", "MIC": 50}
{"test_system": "Klebsiella pneumoniae", "experiment": "Antibacterial activity against Klebsiella pneumoniae isolate after 24 to 48 hrs by twofold serial dilution method", "format": "functional", "details": "not given", "procedure,_shortened": "as §1", "units": {"MIC": "µg/mL"}}
{"smiles": "O=C(COC(Cn1nnnc1Cc1ccccc1)c1ccc(Cl)cc1)NNC(=S)Nc1ccc(Cl)cc1", "note": "(stereo not drawn)", "MIC": "≥ 200"}
{"smiles": "Sc1nnc(COC(Cn2nnc(-c3ccccc3)n2)c2ccc(Cl)cc2)o1", "note": "(stereo not drawn)", "MIC": 100}
{"test_system": "Candida tropicalis", "experiment": "Antifungal activity against Candida tropicalis isolate after 72 hrs by twofold serial dilution method", "format": "functional, organism-based", "details": "not given"}
{"smiles": "O=C(COC(Cn1nnnc1Cc1ccccc1)c1ccc(Cl)cc1)NNC(=S)Nc1ccc(Cl)cc1", "note": "(stereo not drawn)", "Activity": "inactive"}
{"smiles": "Sc1nnc(COC(Cn2nnc(-c3ccccc3)n2)c2ccc(Cl)cc2)o1", "note": "(stereo not drawn)", "Activity": "inactive"}
{"test_system": "Pichia kudriavzevii", "experiment": "Antifungal activity against Candida krusei isolate after 72 hrs by twofold serial dilution method", "format": "functional, organism-based", "details": "not given"}
{"smiles": "O=C(COC(Cn1nnnc1Cc1ccccc1)c1ccc(Cl)cc1)NNC(=S)Nc1ccc(Cl)cc1", "note": "(stereo not drawn)", "Activity": "inactive"}
{"smiles": "Sc1nnc(COC(Cn2nnc(-c3ccccc3)n2)c2ccc(Cl)cc2)o1", "note": "(stereo not drawn)", "Activity": "inactive"}
{"test_system": "Aspergillus niger", "experiment": "Antifungal activity against Aspergillus niger isolate after 72 hrs by twofold serial dilution method", "format": "functional, organism-based", "details": "not given"}
{"smiles": "O=C(COC(Cn1nnnc1Cc1ccccc1)c1ccc(Cl)cc1)NNC(=S)Nc1ccc(Cl)cc1", "note": "(stereo not drawn)", "Activity": "inactive"}
{"smiles": "Sc1nnc(COC(Cn2nnc(-c3ccccc3)n2)c2ccc(Cl)cc2)o1", "note": "(stereo not drawn)", "Activity": "inactive"}
{"test_system": "Trichophyton rubrum", "experiment": "Antifungal activity against Trichophyton rubrum isolate after 72 hrs by twofold serial dilution method", "format": "functional, organism-based", "details": "not given"}
{"smiles": "O=C(COC(Cn1nnnc1Cc1ccccc1)c1ccc(Cl)cc1)NNC(=S)Nc1ccc(Cl)cc1", "note": "(stereo not drawn)", "Activity": "inactive"}
{"smiles": "Sc1nnc(COC(Cn2nnc(-c3ccccc3)n2)c2ccc(Cl)cc2)o1", "note": "(stereo not drawn)", "Activity": "inactive"}
{"test_system": "Mus musculus", "experiment": "Anticonvulsant activity in Wister albino mouse assessed as protection against subcutaneous metrazole-induced seizures at 100 mg/kg, ip administered 30 mins before metrazole challenge measured after 30 mins", "format": "functional", "details": "route intraperitoneal", "procedure,_shortened": "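Wistar albino mice, either sex, 25–30 g, 3 months old, in groups of six. Compounds in DMSO were given ip at 30, 100 or 300 mg/kg; vehicle-only controls. After 30 min, metrazole 100 mg/kg in DMSO was injected sc at the posterior midline. Protection meant absence of any clonic spasm lasting ≥5 s; scored as protected/tested.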", "units": {"Activity": "%"}}
{"smiles": "Sc1nnc(COC(Cn2nnc(-c3ccccc3)n2)c2ccc(Cl)cc2)o1", "note": "(stereo not drawn)", "Activity": 33}
{"test_system": "Mus musculus", "experiment": "Anticonvulsant activity in Wister albino mouse assessed as protection against maximal electroshock-induced seizures at 100 mg/kg, ip administered 30 mins before metrazole challenge measured after 30 mins", "format": "functional", "details": "route intraperitoneal", "units": {"Activity": "%"}}
{"smiles": "Sc1nnc(COC(Cn2nnc(-c3ccccc3)n2)c2ccc(Cl)cc2)o1", "note": "(stereo not drawn)", "Activity": 0}
{"test_system": "Staphylococcus aureus", "experiment": "Antibacterial activity against Staphylococcus aureus ATCC 6538 at 1 mg/mL after 24 hrs by agar diffusion method", "format": "functional", "details": "ATCC 6538, 24 h, read-out: Diameter of inhibition zone", "procedure,_shortened": "(§2)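 Agar disc diffusion: 5 mm sterile paper discs soaked in 1 mg/mL test solution in DMSO were placed on agar seeded with the organism, in triplicate, with a DMSO-only control. Bacterial plates were incubated at 37 °C for 24 h and fungal plates for 7 days. Read-out was the average inhibition-zone diameter in mm. Fungi were clinical isolates.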", "units": {"zone of inhibition at 1000 µg/mL": "mm"}}
{"smiles": "O=C(COC(Cn1nnnc1Cc1ccccc1)c1ccc(Cl)cc1)NNC(=S)Nc1ccc(Cl)cc1", "note": "(stereo not drawn)", "zone of inhibition at 1000 µg/mL": "≥ 14"}
{"smiles": "Sc1nnc(COC(Cn2nnc(-c3ccccc3)n2)c2ccc(Cl)cc2)o1", "note": "(stereo not drawn)", "zone of inhibition at 1000 µg/mL": "≥ 14"}
{"test_system": "Bacillus subtilis", "experiment": "Antibacterial activity against Bacillus subtilis NRRL B-14819 at 1 mg/mL after 24 hrs by agar diffusion method", "format": "functional", "details": "read-out: Diameter of inhibition zone", "procedure,_shortened": "as §2", "units": {"zone of inhibition at 1000 µg/mL": "mm"}}
{"smiles": "O=C(COC(Cn1nnnc1Cc1ccccc1)c1ccc(Cl)cc1)NNC(=S)Nc1ccc(Cl)cc1", "note": "(stereo not drawn)", "zone of inhibition at 1000 µg/mL": "≥ 14"}
{"smiles": "Sc1nnc(COC(Cn2nnc(-c3ccccc3)n2)c2ccc(Cl)cc2)o1", "note": "(stereo not drawn)", "zone of inhibition at 1000 µg/mL": "≥ 14"}
{"test_system": "Micrococcus luteus", "experiment": "Antibacterial activity against Micrococcus luteus ATCC 21881 at 1 mg/mL after 24 hrs by agar diffusion method", "format": "functional", "details": "ATCC 21881, 24 h, read-out: Diameter of inhibition zone", "procedure,_shortened": "as §2", "units": {"zone of inhibition at 1000 µg/mL": "mm"}}
{"smiles": "O=C(COC(Cn1nnnc1Cc1ccccc1)c1ccc(Cl)cc1)NNC(=S)Nc1ccc(Cl)cc1", "note": "(stereo not drawn)", "zone of inhibition at 1000 µg/mL": "≥ 14"}
{"smiles": "Sc1nnc(COC(Cn2nnc(-c3ccccc3)n2)c2ccc(Cl)cc2)o1", "note": "(stereo not drawn)", "zone of inhibition at 1000 µg/mL": "≥ 14"}
{"test_system": "Escherichia coli", "experiment": "Antibacterial activity against Escherichia coli ATCC 25922 at 1 mg/mL after 24 hrs by agar diffusion method", "format": "functional", "details": "ATCC 25922, 24 h, read-out: Diameter of inhibition zone", "procedure,_shortened": "as §2", "units": {"zone of inhibition at 1000 µg/mL": "mm"}}
{"smiles": "O=C(COC(Cn1nnnc1Cc1ccccc1)c1ccc(Cl)cc1)NNC(=S)Nc1ccc(Cl)cc1", "note": "(stereo not drawn)", "zone of inhibition at 1000 µg/mL": "≥ 14"}
{"smiles": "Sc1nnc(COC(Cn2nnc(-c3ccccc3)n2)c2ccc(Cl)cc2)o1", "note": "(stereo not drawn)", "zone of inhibition at 1000 µg/mL": "≥ 14"}
{"test_system": "Pseudomonas aeruginosa", "experiment": "Antibacterial activity against Pseudomonas aeruginosa ATCC 27853 at 1 mg/mL after 24 hrs by agar diffusion method", "format": "functional", "details": "ATCC 27853, 24 h, read-out: Diameter of inhibition zone", "procedure,_shortened": "as §2", "units": {"zone of inhibition at 1000 µg/mL": "mm"}}
{"smiles": "O=C(COC(Cn1nnnc1Cc1ccccc1)c1ccc(Cl)cc1)NNC(=S)Nc1ccc(Cl)cc1", "note": "(stereo not drawn)", "zone of inhibition at 1000 µg/mL": "≥ 14"}
{"smiles": "Sc1nnc(COC(Cn2nnc(-c3ccccc3)n2)c2ccc(Cl)cc2)o1", "note": "(stereo not drawn)", "zone of inhibition at 1000 µg/mL": "≥ 14"}
{"test_system": "Klebsiella pneumoniae", "experiment": "Antibacterial activity against Klebsiella pneumoniae isolate at 1 mg/mL after 24 hrs by agar diffusion method", "format": "functional", "details": "read-out: Diameter of inhibition zone", "procedure,_shortened": "as §2", "units": {"zone of inhibition at 1000 µg/mL": "mm"}}
{"smiles": "O=C(COC(Cn1nnnc1Cc1ccccc1)c1ccc(Cl)cc1)NNC(=S)Nc1ccc(Cl)cc1", "note": "(stereo not drawn)", "zone of inhibition at 1000 µg/mL": "≥ 14"}
{"smiles": "Sc1nnc(COC(Cn2nnc(-c3ccccc3)n2)c2ccc(Cl)cc2)o1", "note": "(stereo not drawn)", "zone of inhibition at 1000 µg/mL": "≥ 14"}
{"test_system": "Candida albicans", "experiment": "Antifungal activity against Candida albicans isolate at 1 mg/mL after 7 days by twofold serial dilution method", "format": "functional", "details": "168 h, read-out: Diameter of inhibition zone", "units": {"zone of inhibition at 1000 µg/mL": "mm"}}
{"smiles": "O=C(COC(Cn1nnnc1Cc1ccccc1)c1ccc(Cl)cc1)NNC(=S)Nc1ccc(Cl)cc1", "note": "(stereo not drawn)", "zone of inhibition at 1000 µg/mL": "≥ 14"}
{"smiles": "Sc1nnc(COC(Cn2nnc(-c3ccccc3)n2)c2ccc(Cl)cc2)o1", "note": "(stereo not drawn)", "zone of inhibition at 1000 µg/mL": "≥ 14"}
{"test_system": "Aspergillus fumigatus", "experiment": "Antifungal activity against Aspergillus fumigatus isolate at 1 mg/mL after 7 days by agar diffusion method", "format": "functional", "details": "168 h, read-out: Diameter of inhibition zone", "procedure,_shortened": "as §2", "units": {"zone of inhibition at 1000 µg/mL": "mm"}}
{"smiles": "O=C(COC(Cn1nnnc1Cc1ccccc1)c1ccc(Cl)cc1)NNC(=S)Nc1ccc(Cl)cc1", "note": "(stereo not drawn)", "zone of inhibition at 1000 µg/mL": "≥ 14"}
{"smiles": "Sc1nnc(COC(Cn2nnc(-c3ccccc3)n2)c2ccc(Cl)cc2)o1", "note": "(stereo not drawn)", "zone of inhibition at 1000 µg/mL": "≥ 14"}
